According to ChEMBL document CHEMBL1155025, “Xanthones from the botanical dietary supplement mangosteen (Garcinia mangostana) with aromatase inhibitory activity” (J Nat Prod, 2008):

What was measured:
Aromatase [1] = target: T1, Aromatase (Homo sapiens, UniProt P11511); test: Inhibition of aromatase over-expressed in human SKBR3 cells at 50 uM relative to control; assay type: cell-based; parameters: scale not given: the % may be the effect or the level left; details: SK-BR-3, human; read-out: Activity
T1 sequence (P11511 whole entry): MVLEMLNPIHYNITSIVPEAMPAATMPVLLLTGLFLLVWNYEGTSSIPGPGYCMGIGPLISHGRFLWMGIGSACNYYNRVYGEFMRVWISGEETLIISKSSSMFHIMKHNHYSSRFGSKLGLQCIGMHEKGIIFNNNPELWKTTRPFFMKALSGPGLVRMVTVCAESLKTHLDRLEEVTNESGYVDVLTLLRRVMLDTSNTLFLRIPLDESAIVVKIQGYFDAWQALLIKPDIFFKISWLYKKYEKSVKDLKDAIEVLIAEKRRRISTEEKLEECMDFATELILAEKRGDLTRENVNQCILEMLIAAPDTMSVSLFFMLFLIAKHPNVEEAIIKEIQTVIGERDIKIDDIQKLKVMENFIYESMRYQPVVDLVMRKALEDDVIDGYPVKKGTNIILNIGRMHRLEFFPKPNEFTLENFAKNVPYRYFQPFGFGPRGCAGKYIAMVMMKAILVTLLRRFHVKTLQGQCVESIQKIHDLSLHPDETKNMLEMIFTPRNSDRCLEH
Method in brief: (§1)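 SK-BR-3 human breast cancer cells overexpressing aromatase, treated in triplicate. 0.1% DMSO serves as negative control. Tritiated water formation is read as pmol 3H2O/h per 10^6 live cells and expressed as percent control activity versus DMSO.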

Aromatase [2] = target: T1, Aromatase; test: Inhibition of aromatase in human placental microsomes; parameters: species or system Placenta
Method in brief: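 Human term placental microsomes (50 µg, processed at 4 °C) incubated for 15 min at 37 °C with 100 nM [1β-3H]androstenedione in 0.1 M potassium phosphate pH 7.0, 5% propylene glycol, and NADPH-regenerating system. Quenched with CHCl3; 3H2O in aqueous layer counted by scintillation. IC50 derived from dose-response testing.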

Aromatase [3] = target: T1, Aromatase; test: Inhibition of aromatase in human placental microsomes at 20 ug/ml relative to control; parameters: species or system Placenta; scale not given: the % may be the effect or the level left
Method in brief: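 Radiometric placental microsome assay with samples at 20 µg/mL in DMSO, in triplicate. 100 nM [1β-3H]androstenedione, pH 7.0 phosphate buffer, 5% propylene glycol, and NADPH-regenerating system. Reaction started with 50 µg microsomes, run 15 min at 37 °C, and stopped with CHCl3. 3H2O counted; percent control activity taken relative to DMSO.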

Aromatase [4] = target: T1, Aromatase; test: Inhibition of aromatase over-expressed in human SKBR3 cells; assay type: cell-based, SK-BR-3
Method in brief: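 SK-BR-3 human breast cancer cells overexpressing aromatase were treated in triplicate at various concentrations (screen at 50 µM), with 0.1% DMSO as negative control and 10 nM letrozole as positive control. Read-out was pmol 3H2O formed per hour per 10^6 live cells. Percent control activity was calculated versus DMSO.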

SK-BR-3 = test: Cytotoxicity against human SKBR3 cells assessed as survival by MTT assay relative to control; assay type: functional
Method in brief: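 MTT viability assay in SK-BR-3 human breast cancer cells that overexpress aromatase. Cells exposed to samples in DMSO, with DMSO as negative control. Six replicates. Read-out is percent cell survival relative to the DMSO control. IC50 obtained from a concentration–response curve.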

Aromatase [5] = target: T1, Aromatase; test: Inhibition of aromatase over-expressed in human SKBR3 cells at 10 nM relative to control; assay type: cell-based; parameters: scale not given: the % may be the effect or the level left; details: SK-BR-3, human; read-out: Activity; method in brief: as §1

Row | Compound | activity at 50 µM (Aromatase [1]) [%] | IC50 (Aromatase [2]) [µM] | Activity (Aromatase [3]) [%] | further results
1 | CC(C)=CCc1c(O)cc2oc3cc(O)c(O)c(CC=C(C)C)c3c(=O)c2c1O | -0.5 | 6.9 | 4.7 | IC50 (Aromatase [4]): 4.97 µM
2 | COc1c(CC=C(C)C)c(O)c2c(=O)c3c(O)ccc(O)c3oc2c1CC=C(C)C | – | – | 55.1 | –
3 | COc1c(O)cc2oc3cc(O)c4c(c3c(=O)c2c1CC=C(C)C)OC(C)(C)CC4 | – | – | 52.6 | –
4 | CC(C)=CCc1c(O)c(CC=C(C)C)c2oc3c(O)cccc3c(=O)c2c1O [8-DEOXYGARTANIN] | – | – | 82.6 | –
5 | COc1c(CC=C(C)C)c(O)c2c(=O)c3cccc(O)c3oc2c1CC=C(C)C [CUDRAXANTHONE G] | – | – | 57.8 | –
6 | COc1c(O)cc2oc3cc(O)c(CC=C(C)C)c(O)c3c(=O)c2c1CCC(C)(C)O [GARCINONE D] | 50.7 | 5.2 | 10 | Survival (SK-BR-3): 89.4%
7 | CC(C)=CCc1c(O)cc2oc3c(CC=C(C)C)c(O)c(O)c(CC=C(C)C)c3c(=O)c2c1O [GARCINONE E] | 32.3 | 25.1 | 23.9 | Survival (SK-BR-3): 52.3%
8 | CC(C)=CCc1c(O)c(CC=C(C)C)c2oc3c(O)ccc(O)c3c(=O)c2c1O [GARTANIN] | – | – | 75.9 | –
9 | N#Cc1ccc(C(c2ccc(C#N)cc2)n2cncn2)cc1 [LETROZOLE] | – | – | – | activity at 0.01 µM (Aromatase [5]): 7.4%
10 | CC(C)=CCC/C(C)=C/Cc1c(O)cc2oc3c(O)cccc3c(=O)c2c1O [MANGOSTINONE] | – | – | 78.8 | –
11 | COc1c(O)cc2oc3cc(O)c(CC=C(C)C)c(O)c3c(=O)c2c1CC=C(C)C [MANGOSTIN] | 59.4 | 20.7 | 22.2 | Survival (SK-BR-3): 18.4%
12 | CC(C)=CCC/C(C)=C/Cc1c(O)cc2oc3c(O)ccc(O)c3c(=O)c2c1O [SMEATHXANTHONE A] | – | – | 80.8 | –
13 | CC(C)=CCc1c(O)cc2oc3c(CC=C(C)C)c(O)c4c(c3c(=O)c2c1O)C=CC(C)(C)O4 [TOVOPHYLLINE A] | – | – | 74.7 | –
